Source: PubChem BioAssay
In the library only some 0.84% were active in any assay of this set; here they are far more common.
SKN-1 block: C. elegans SKN-1 inhibition; C. elegans VP596 Pgst-4::GFP/RFP ratio, acrylamide-induced, 24 h; inhibition, % at 21.8 µM; actives 0.49% (n = 360,000); AID 624304;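 active = interference check ratio from 0.5 to 1.5 plus GFP to RFP signal ratio inhibition reaching or exceeding a fixed threshold, cut at about 30% in these data, passing the limit was not always enough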
MT1-MMP act inh: MT1-MMP (human) activation inhibition; P50281; HT1080 RFP-PRO-GFP cells, GFP/RFP ratio fluorescence, overnight; percent of plate control window, DMSO zero; GFP/RFP ratio change, % at 20 µM; actives 0.061% (n = 360,000); AID 651647;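 active = GFP/RFP ratio change of at least 30% with cell ATP level not reduced by more than half and red fluorescence within 50% of control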
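Test system: HT1080 RFP-PRO-GFP cells; Benchmarks: DMSO and RFP-L50D-GFP cell wells; Timing: cells overnight before dosing, compound overnight, 37 °C, 5% CO2; Compound: one 20 µM compound dose with 1% DMSO; Read-out: GFP/RFP fluorescence ratio.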
DDE Tn6 FP inh: DD(E)-Tn6 binding inhibition, primary FP screen; P02675; Fibrin DD(E) TRITC-Tn6 fluorescence polarization displacement; inhibition, % at 8.3 µM; actives 0.21% (n = 370,000); AID 720509;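 active = inhibition above a per-campaign cutoff: mean of compounds within control limits plus 3 SD, cut at about 15% in these data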
Target sequence (P02675 whole entry, looked up): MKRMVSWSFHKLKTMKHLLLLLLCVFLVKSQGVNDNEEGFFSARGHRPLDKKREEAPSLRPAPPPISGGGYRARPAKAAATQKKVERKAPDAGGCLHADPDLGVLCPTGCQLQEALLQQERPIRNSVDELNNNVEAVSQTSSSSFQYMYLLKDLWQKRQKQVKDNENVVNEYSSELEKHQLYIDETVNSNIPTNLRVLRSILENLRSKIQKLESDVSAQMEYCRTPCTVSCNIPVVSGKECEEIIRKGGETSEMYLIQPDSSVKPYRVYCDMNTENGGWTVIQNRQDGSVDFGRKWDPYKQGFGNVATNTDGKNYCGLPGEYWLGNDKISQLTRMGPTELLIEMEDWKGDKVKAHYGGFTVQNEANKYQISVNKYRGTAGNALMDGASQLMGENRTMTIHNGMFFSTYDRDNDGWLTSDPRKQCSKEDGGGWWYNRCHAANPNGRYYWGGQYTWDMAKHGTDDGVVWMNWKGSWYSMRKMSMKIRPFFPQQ
DDE Tn7 FP inh: DD(E)-Tn7 binding inhibition, primary FP screen | AID 720508 | FP displacement of FITC-Tn7 peptide from fibrin DD(E); 0% = median of compound wells per plate | actives 0.13% (n = 370,000) | P02675 | inhibition, % at 8.3 µM;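 active = inhibition above the mean of compounds falling within the control limits plus 3 SD of them, cut at about 14% in these data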
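Test system: human clot-derived fibrin DD(E) complex / Quantity: 2 µM final DD(E) protein / Incubation: 10 min plus 3 h, room temperature / Measured by: fluorescence polarization / Benchmarks: high control of 10 µM Aha-Tn7 peptide / Replicates: singlicate testing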
A number is an active result.

Screening O=C1CCC2(CCC(c3ccccc3)CC2)N1CCO (stereo not given) returned DDE Tn6 FP inh inactive and DDE Tn7 FP inh inactive.
CCCCOCCCNC(=O)C[C@@H]1C(=O)N(Cc2ccc(OC)cc2)/C2=C/CCCCC[C@@]21C(=O)OCC was read as DDE Tn6 FP inh inactive and DDE Tn7 FP inh inactive.
`Cc1ccccc1NC(=O)CSc1nnc(C2CC2)n1CC1CCCO1` (stereo not given) gave SKN-1 block inactive, MT1-MMP act inh inactive, DDE Tn6 FP inh inactive and DDE Tn7 FP inh inactive.
Screening O=C(Cc1ccc(NC(=O)C2CCCN(C(=O)CCc3ccccc3)C2)cc1)Nc1cccc(C(=O)N2CCCC2)c1 (stereo not given) returned SKN-1 block inactive, MT1-MMP act inh inactive, DDE Tn6 FP inh inactive and DDE Tn7 FP inh inactive.
Screening C=CCNC(=O)c1ccsc1N returned SKN-1 block inactive, MT1-MMP act inh inactive, DDE Tn6 FP inh 17 and DDE Tn7 FP inh inactive.
`c1ccc(CCNc2ncnc3c2cnn3-c2ccccc2)cc1` gave SKN-1 block 35.3, MT1-MMP act inh inactive, DDE Tn6 FP inh inactive and DDE Tn7 FP inh inactive.
For O=C(COC(=O)CCCN1C(=O)c2ccccc2C1=O)Nc1ncc(Cl)cc1Cl the results were SKN-1 block inactive, MT1-MMP act inh inactive, DDE Tn6 FP inh inactive and DDE Tn7 FP inh 15.2.
Cc1ccc(Cn2nnc3c2-c2ccccc2S(=O)(=O)N(C)C3)cc1 was read as DDE Tn6 FP inh inactive and DDE Tn7 FP inh inactive.
CC(C)CN1C(=O)[C@]2(CC(=O)N(C)C2c2ccccc2)c2cc(-n3cc(CO)nn3)ccc21 (stereo not given in full) was read as DDE Tn6 FP inh inactive and DDE Tn7 FP inh inactive.
`Clc1ccc2nc(-c3ccccc3)c(Cc3ccsc3)n2c1` gave SKN-1 block inactive and MT1-MMP act inh inactive.
For O=C(c1ccc2oc(Cc3ccc(Cl)cc3)nc2c1)N1CCCCC1CCO (stereo not given) the results were SKN-1 block inactive, MT1-MMP act inh inactive, DDE Tn6 FP inh inactive and DDE Tn7 FP inh inactive.
C/C(=N\NC(=O)c1cc(-c2ccco2)nc2ccccc12)c1cccnc1 was read as SKN-1 block inactive, MT1-MMP act inh inactive, DDE Tn6 FP inh inactive and DDE Tn7 FP inh inactive.
Screening CCCCNC(=O)COC(=O)c1cc(S(=O)(=O)N2CCCCCC2)ccc1OC returned SKN-1 block 40, MT1-MMP act inh inactive, DDE Tn6 FP inh inactive and DDE Tn7 FP inh inactive.
O=C(c1ccncc1)N1CC[C@H]2[C@H](CCCN2Cc2ccccc2)C1 was read as DDE Tn6 FP inh inactive and DDE Tn7 FP inh inactive.
For CCCN(CCC)C(C(=O)Nc1cccc(OC)c1)c1ccccc1 (stereo not given) the results were SKN-1 block inactive, MT1-MMP act inh inactive, DDE Tn6 FP inh inactive and DDE Tn7 FP inh inactive.
Screening Cc1nnc(SCCn2c(N3CC(C)CC(C)C3)nc3c2c(=O)n(C)c(=O)n3C)s1 (stereo not given) returned SKN-1 block 41, MT1-MMP act inh inactive, DDE Tn6 FP inh inactive and DDE Tn7 FP inh inactive.
`COc1cccc(CC(=O)O[C@@H]2CCC[C@@]3(C(=O)N(Cc4ccccc4)c4ccccc43)[C@H]2NC(=O)CCc2ccccc2)c1` gave DDE Tn6 FP inh inactive and DDE Tn7 FP inh inactive.
`O=C(/C=C/[C@H]1O[C@@H](n2cnc3c(NC(=O)c4ccccc4)ncnc32)[C@H](O)[C@@H]1O)N[C@@H](CO)Cc1c[nH]c2ccccc12` gave SKN-1 block inactive, MT1-MMP act inh inactive, DDE Tn6 FP inh inactive and DDE Tn7 FP inh inactive.
Screening CC1(c2ccc(Cl)cc2)NC(=O)N(CN2CCOCC2)C1=O (stereo not given) returned SKN-1 block 37, MT1-MMP act inh inactive, DDE Tn6 FP inh inactive and DDE Tn7 FP inh inactive.
For Cc1ccc(N=c2c([N+](=O)[O-])nn(-c3ccccc3)n2O)c(C)c1 the results were SKN-1 block inactive, MT1-MMP act inh inactive, DDE Tn6 FP inh inactive and DDE Tn7 FP inh inactive.
COc1ccc(-c2ccc3c(=O)cc(-c4ccsc4)oc3c2)cn1 was read as SKN-1 block 47, MT1-MMP act inh inactive, DDE Tn6 FP inh inactive and DDE Tn7 FP inh inactive.
For CSc1nc(N2CCOCC2)c2c(c1C#N)CC(C)(C)OC2 the results were SKN-1 block 37, MT1-MMP act inh inactive, DDE Tn6 FP inh inactive and DDE Tn7 FP inh inactive.
